Experimental data published in ChEMBL document CHEMBL1122134, “Antimalarials. 14. 5-(aryloxy)-4-methylprimaquine analogues. A highly effective series of blood and tissue schizonticidal agents” (1982).

Experiments:
[1] = Molar primaquine Index value of compound was determined; type: functional
Plasmodium cynomolgi [2] = assay: Cures in sporozoite-induced Plasmodium cynomolgi infected Rhesus monkeys (Macaca mulatta) on 0.316 mg/kg/day peroral dose after 7 days, n=2; type: functional; settings: route oral
Plasmodium cynomolgi [3] = assay: Cures in sporozoite-induced Plasmodium cynomolgi infected Rhesus monkeys (Macaca mulatta) on 0.1 mg/kg/day peroral dose after 7 days, n=3; type: functional; settings: route oral
Plasmodium cynomolgi [4] = assay: Cures in sporozoite-induced Plasmodium cynomolgi infected Rhesus monkeys (Macaca mulatta) at 1 mg/kg/day (x 7) peroral dose; n=3; type: functional; settings: route oral
Mus musculus [5] = assay: Number of cures out of five mice (Mus musculus) infected with Plasmodium berghei at 5 mg/kg(X 1) subcutaneous administration
Mus musculus [6] = assay: Number of cures out of five mice (Mus musculus) infected with Plasmodium berghei at 10 mg/kg(X 1) subcutaneous administration
Mus musculus [7] = assay: Number of cures out of five mice (Mus musculus) infected with Plasmodium berghei at 40 mg/kg(X 1) subcutaneous administration
Mus musculus [8] = assay: Number of cures out of five mice (Mus musculus) infected with Plasmodium berghei at 80 mg/kg(X 1) subcutaneous administration
Mus musculus [9] = assay: Number of cures out of five mice (Mus musculus) infected with Plasmodium berghei at 20 mg/kg(X 1) subcutaneous administration
Mus musculus [10] = assay: Number of cures out of five mice (Mus musculus) infected with Plasmodium berghei at 160 mg/kg(X 1) subcutaneous administration
Mus musculus [11] = assay: Number of cures out of five mice (Mus musculus) infected with Plasmodium berghei at 320 mg/kg(X 1) subcutaneous administration
Mus musculus [12] = assay: Number of cures out of five mice (Mus musculus) infected with Plasmodium berghei at 640 mg/kg(X 1) subcutaneous administration
Plasmodium cynomolgi [13] = assay: Cures in sporozoite-induced Plasmodium cynomolgi infected Rhesus monkeys (Macaca mulatta) on 0.1 mg/kg/day peroral dose after 7 days, n=2; type: functional; settings: route oral
Mus musculus [14] = assay: Suppressive antimalarial activity against Plasmodium berghei in Rane mice (Mus musculus) test (five mice (Mus musculus)) 10 mg/kg(X 1); type: functional
Procedure, shortened: (§1)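 Mice infected with Plasmodium berghei; five mice per dose. A single subcutaneous dose (mg/kg, ×1) was given 72 h after infection. Activity was scored as the increase in mean survival time over infected controls, with an increase of at least 100% counted as active. Cures are mice surviving at 60 days postinfection. Deaths attributed to the drug were scored as toxic.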

Mus musculus [15] = assay: Suppressive antimalarial activity against Plasmodium berghei in Rane mice (Mus musculus) test (five mice (Mus musculus)) at a dose of 5 mg/kg(X 1); type: functional; procedure, shortened: as §1
Mus musculus [16] = assay: Number of animals found toxic out of five mice (Mus musculus) infected with Plasmodium berghei at 320 mg/kg(X 1) subcutaneous administration
Plasmodium cynomolgi [17] = assay: Cures in sporozoite-induced Plasmodium cynomolgi infected Rhesus monkeys (Macaca mulatta) on 1 mg/kg/day peroral dose after 7 days, n=2; type: functional; settings: route oral
Plasmodium cynomolgi [18] = assay: Cures in sporozoite-induced Plasmodium cynomolgi infected Rhesus monkeys (Macaca mulatta) on 1.3 mg/kg/day peroral dose after 7 days, n=6; type: functional; settings: route oral
Mus musculus [19] = assay: Suppressive antimalarial activity against Plasmodium berghei in Rane mice (Mus musculus) test (five mice (Mus musculus)) 20 mg/kg (X 1); type: functional; procedure, shortened: as §1
Mus musculus [20] = assay: Suppressive antimalarial activity against Plasmodium berghei in Rane mice (Mus musculus) test (five mice (Mus musculus)) 40 mg/kg (X 1); type: functional; procedure, shortened: as §1
Mus musculus [21] = assay: Suppressive antimalarial activity against Plasmodium berghei in Rane mice (Mus musculus) test (five mice (Mus musculus)) at a dose of 160 mg/kg (X 1); type: functional; procedure, shortened: as §1
Mus musculus [22] = assay: Suppressive antimalarial activity against Plasmodium berghei in Rane mice (Mus musculus) test (five mice (Mus musculus))80 mg/kg (X 1); type: functional; procedure, shortened: as §1
Mus musculus [23] = assay: Number of animals found toxic out of five mice (Mus musculus) infected with Plasmodium berghei at 160 mg/kg(X 1)subcutaneous administration
Mus musculus [24] = assay: Number of animals found toxic out of five mice (Mus musculus) infected with Plasmodium berghei at 640 mg/kg(X 1) subcutaneous administration
Plasmodium cynomolgi [25] = assay: Relapses in sporozoite-induced Plasmodium cynomolgi infected Rhesus monkeys (Macaca mulatta) on 0.4375 mg/kg/day peroral dose after 1 day; type: functional; settings: route oral
Procedure, shortened: (§2)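 Single oral dose (×1) in P. cynomolgi-infected rhesus monkeys, given alone or with chloroquine phosphate at 5 mg/kg of salt (×7). Drug was given in salt form but dose calculated as free base. Each animal scored as cure (C), suppressive failure (SF, blood not cleared) or relapse (R, tissues not cleared).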

Plasmodium cynomolgi [26] = assay: Relapses in sporozoite-induced Plasmodium cynomolgi infected Rhesus monkeys (Macaca mulatta) on 0.875 mg/kg/day peroral dose after 1 day; type: functional; settings: route oral; procedure, shortened: as §2
Plasmodium cynomolgi [27] = assay: Suppressive failures in sporozoite-induced Plasmodium cynomolgi infected Rhesus monkeys (Macaca mulatta) on 0.875 mg/kg/day peroral dose after 1 day; type: functional; settings: route oral; procedure, shortened: as §2
Plasmodium cynomolgi [28] = assay: Suppressive failures in sporozoite-induced Plasmodium cynomolgi infected Rhesus monkeys (Macaca mulatta) on 1.75 mg/kg/day peroral dose after 1 day; type: functional; settings: route oral; procedure, shortened: as §2
Plasmodium cynomolgi [29] = assay: Suppressive failures in sporozoite-induced Plasmodium cynomolgi infected Rhesus monkeys (Macaca mulatta) on 3.5 mg/kg/day peroral dose after 1 day; type: functional; settings: route oral; procedure, shortened: as §2
Plasmodium cynomolgi [30] = assay: Cures in sporozoite-induced Plasmodium cynomolgi infected Rhesus monkeys (Macaca mulatta) on peroral 14 mg/kg/day (x 1) dose; type: functional; settings: route oral; procedure, shortened: as §2
Plasmodium cynomolgi [31] = assay: Cures in sporozoite-induced Plasmodium cynomolgi infected Rhesus monkeys (Macaca mulatta) on 3.5 mg/kg/day peroral dose after 1 day; type: functional; settings: route oral; procedure, shortened: as §2
Plasmodium cynomolgi [32] = assay: Cures in sporozoite-induced Plasmodium cynomolgi infected Rhesus monkeys (Macaca mulatta) on 7 mg/kg/day peroral dose after 1 day; type: functional; settings: route oral; procedure, shortened: as §2
Mus musculus [33] = assay: Mean survival time of mice (Mus musculus) infected with Plasmodium berghei at 5 mg/kg(X 1)subcutaneous administration
Mus musculus [34] = assay: Number of mice (Mus musculus) found toxic when infected with Plasmodium berghei at 640 mg/kg(X 1) subcutaneous administration
Mus musculus [35] = assay: Suppressive antimalarial activity against Plasmodium berghei in Rane mice (Mus musculus) test (five mice (Mus musculus)) at a dose of 5 mg/kg(X 1)A-active; type: functional; procedure, shortened: as §1
Mus musculus [36] = assay: Number of animals found toxic out of five mice (Mus musculus) infected with Plasmodium berghei at 320 mg/kg(X 1)subcutaneous administration
Mus musculus [37] = assay: Number of animals found toxic out of five mice (Mus musculus) infected with Plasmodium berghei at 640 mg/kg(X 1) subcutaneous administration; remark: listed apart in the source
Plasmodium cynomolgi [38] = assay: Radical curative activity in sporozoite-induced Plasmodium cynomolgi infected Rhesus monkeys (Macaca mulatta) on 14 mg/kg/day peroral dose after 1 day; type: functional; settings: route oral; procedure, shortened: as §2
Plasmodium cynomolgi [39] = assay: Radical curative activity in sporozoite-induced Plasmodium cynomolgi infected Rhesus monkeys (Macaca mulatta) on 7 mg/kg/day peroral dose after 1 day; type: functional; settings: route oral; procedure, shortened: as §2
Plasmodium cynomolgi [40] = assay: Radical curative activity in sporozoite-induced Plasmodium cynomolgi infected Rhesus monkeys (Macaca mulatta) on 1.75 mg/kg/day oral dose after 1 day; type: functional; procedure, shortened: as §2
Plasmodium cynomolgi [41] = assay: Radical curative activity in sporozoite-induced Plasmodium cynomolgi infected Rhesus monkeys (Macaca mulatta) after 3.5 mg/kg/day (x1) oral dose; type: functional; procedure, shortened: as §2

Compound	Molar primaquine Index [1]	Cures (Plasmodium cynomolgi [2])	Cures (Plasmodium cynomolgi [3])	Cures (Plasmodium cynomolgi [4])	Cures (Mus musculus [6])	Cures (Mus musculus [7])	Cures (Mus musculus [8])	Cures (Mus musculus [9])	Cures (Mus musculus [10])	Cures (Mus musculus [11])	Cures (Mus musculus [12])	Toxic animals (out of 5) (Mus musculus [16])	Cures (Mus musculus [24])	other results
COc1cc(NC(C)CCCN)c2ncccc2c1 (stereo not given)	1	–	–	–	–	–	–	–	–	–	–	–	–	–
COc1cc(NC(C)CCCN)c2nccc(C)c2c1Oc1ccc(Cl)c(Cl)c1.O=P(O)(O)O (stereo not given)	1.3	1	0	3	5	5	5	5	5	5	5	–	–	Cures (Mus musculus [5]): 4
COc1ccc(Oc2c(OC)cc(NC(C)CCCN)c3nccc(C)c23)cc1.O=P(O)(O)O (stereo not given)	4.3	2	–	3	–	5	5	1	5	5	2	–	–	Cures (Plasmodium cynomolgi [13]): 0; MST (Mus musculus [14]): 5.9; MST (Mus musculus [15]): 5.5; Cures (Mus musculus [16]): 0
COc1cc(NC(C)CCCN)c2ncccc2c1.O=P(O)(O)O.O=P(O)(O)O (stereo not given) [PRIMAQUINE PHOSPHATE]	–	0	–	–	–	–	–	–	–	–	–	5	5	Cures (Plasmodium cynomolgi [17]): 1; Cures (Plasmodium cynomolgi [18]): 6; MST (Mus musculus [19]): 4; MST (Mus musculus [20]): 5; MST (Mus musculus [21]): 10.8; MST (Mus musculus [22]): 9.4; Cures (Mus musculus [23]): 2
COc1cc(NC(C)CCCN)c2nccc(C)c2c1Oc1cccc(C(F)(F)F)c1.O=C(O)CCC(=O)O (stereo not given)	4.8	2	–	–	2	5	5	5	5	5	1	–	–	Cures (Plasmodium cynomolgi [13]): 0; Cures (Plasmodium cynomolgi [17]): 2; Relapses (Plasmodium cynomolgi [25]): 4; Relapses (Plasmodium cynomolgi [26]): 1; Suppressive failures (Plasmodium cynomolgi [27]): 3; Suppressive failures (Plasmodium cynomolgi [28]): 4; Suppressive failures (Plasmodium cynomolgi [29]): 1; Cures (Plasmodium cynomolgi [30]): 1; Cures (Plasmodium cynomolgi [31]): 1; Cures (Plasmodium cynomolgi [32]): 2; MST (Mus musculus [33]): 6.9; Cures (Mus musculus [34]): 4
COc1cc(NC(C)CCCN)c2nccc(C)c2c1Oc1ccc(F)cc1.O=P(O)(O)O (stereo not given)	4.2	2	0	3	3	5	5	4	5	4	3	–	–	MST (Mus musculus [35]): 7; Cures (Mus musculus [36]): 1; Cures (Mus musculus [37]): 2
COc1cc(NC(C)CCCN)c2ncccc2c1 (stereo not given) [PRIMAQUINE]	–	–	–	–	–	–	–	–	–	–	–	5	5	Cures (Plasmodium cynomolgi [38]): 2; Cures (Plasmodium cynomolgi [39]): 1; Cures (Plasmodium cynomolgi [40]): 2; Cures (Plasmodium cynomolgi [41]): 2; MST (Mus musculus [19]): 2.2; MST (Mus musculus [20]): 4.2; MST (Mus musculus [21]): 7; MST (Mus musculus [22]): 6.4
COc1cc(NC(C)CCCN)c2nccc(C)c2c1Oc1ccc(Cl)cc1Cl.O=P(O)(O)O (stereo not given)	1.3	1	0	3	1	5	5	5	5	4	3	1	2	MST (Mus musculus [15]): 5
